PTPN22 act – LYP phosphatase activators, primary screen, biochemical, DiFMUP fluorescence, 2 µM. 96,000 compounds, 0.11% hits. activation, % at 2 µM. recombinant LYP; 0 = plate median, 100 = signal doubled. Tyrosine-protein phosphatase non-receptor type 22 (Homo sapiens), Q9Y2R2. AID 697, 2007;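 active means activation at 2 µM above a set limit, the mean plus 5 SD, cut at about 37% in these data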
hDAT+cocaine – changed hDAT dopamine uptake under cocaine IC80, either direction, primary screen, cocaine antagonist project, cell-based, LLC-PK1 hDAT, [14C]-dopamine uptake, MLSMR; Sodium-dependent dopamine transporter (Homo sapiens), Q01959; LLC-PK1 hDAT cells, [14C]-dopamine uptake with cocaine IC80; actives deviate in either direction; B-score at 10 µM; 110,000 compounds, 1.3% hits;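 active means Z score or B-score, a plate-position-corrected score, falls beyond the plate's 99.7% confidence bounds, in either direction; inactive means both scores lie inside the 99.7% bounds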;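 further: scored against the spread of the other compound wells on the same plate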
PLK1 inh – human PLK1 kinase inhibitors, primary screen, biochemical, TR-FRET; Serine/threonine-protein kinase PLK1 (Homo sapiens), P53350; recombinant PLK1 kinase, TR-FRET peptide phosphorylation; inhibition, % at 10 µM; 97,000 compounds, 0.53% hits;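 active means inhibition of 50% or more in the single-concentration screen; inactive means inhibition below 50%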;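 further: 0% = DMSO max control and 100% = H-89 dihydrochloride min control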
Target sequence (P53350 whole entry, looked up): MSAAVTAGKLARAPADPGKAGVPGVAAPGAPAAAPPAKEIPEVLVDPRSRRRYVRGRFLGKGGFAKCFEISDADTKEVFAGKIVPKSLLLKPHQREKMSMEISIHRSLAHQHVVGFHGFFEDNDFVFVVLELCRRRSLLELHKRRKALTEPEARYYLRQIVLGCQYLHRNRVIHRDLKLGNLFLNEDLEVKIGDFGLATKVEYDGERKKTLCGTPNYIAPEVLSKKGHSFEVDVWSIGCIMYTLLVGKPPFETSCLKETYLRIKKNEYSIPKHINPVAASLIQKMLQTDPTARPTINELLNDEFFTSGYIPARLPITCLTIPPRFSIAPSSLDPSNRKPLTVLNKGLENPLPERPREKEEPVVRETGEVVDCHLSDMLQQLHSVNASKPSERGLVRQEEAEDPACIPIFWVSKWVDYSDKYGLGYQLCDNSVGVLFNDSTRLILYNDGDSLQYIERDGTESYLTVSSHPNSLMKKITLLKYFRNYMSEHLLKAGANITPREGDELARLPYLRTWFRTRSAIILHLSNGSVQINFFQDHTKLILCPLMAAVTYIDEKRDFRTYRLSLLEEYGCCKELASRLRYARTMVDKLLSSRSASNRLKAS
LYP inh 2 – PTPN22 phosphatase inhibitors, primary screen, biochemical, DiFMUP fluorescence, 2 µM. Tyrosine-protein phosphatase non-receptor type 22 (Homo sapiens), Q9Y2R2. recombinant LYP catalytic domain. inhibition, % at 2 µM. 96,000 compounds, 0.21% hits. AID 640, 2007;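 active means inhibition at 2 µM at or above a set limit, the screen mean plus 3 SD, cut at about 24% in these data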;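 further: 0% = DMSO with enzyme and 100% = enzyme fully blocked by orthovanadate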
PLK1 PBD inh – Plk1 polo box domain binding inhibitors, primary screen, biochemical, fluorescence polarization | Plk1 PBD phosphopeptide binding | inhibition, %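 (tested at about 20 µM)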 | 97,000 compounds, 0.13% hits; in the data active means inhibition above about 34%, passing the limit was not always enough
HIV Rev-RRE inh – HIV-1 Rev-RRE binding inhibitors, primary screen, biochemical, FRET, protein-RNA interaction. P05866. Rev peptide-RRE RNA binding. inhibition, % at 8 µM. 97,000 compounds, 0.79% hits;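 active means inhibition above the screen-wide mean plus 3 SD, cut at about 35% in these data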;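 further: 0% = median DMSO wells and 100% = median Neomycin B control wells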
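assay system = Cy5-tagged RRE RNA duplex with fluorescein-tagged Rev peptide | incubation = 5 + 15 min at 25 °C | also added = labelled Rev peptide | measure = % inhibition of FRET ratio versus controls | benchmarks = DMSO wells as 0% and neomycin B wells as 100% inhibition | measured by = FRET fluorescence readout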
An asterisk follows results filed as active; · = not tested or not shown; [ ] = another dose, or the depositor's remark. An excerpt weighted towards active compounds, which were near 2.7% of everything screened.

SMILES | PTPN22 act | hDAT+cocaine | PLK1 inh | LYP inh 2 | PLK1 PBD inh | HIV Rev-RRE inh
CCOC(=O)N1CCN(S(=O)(=O)c2cc(Cl)c(OC)cc2Cl)CC1 | -3 | 1.6* | -4 | 7 | -10 | 9
Cc1ccc(S(=O)(=O)/N=C(/Nc2c(C)n(C)n(-c3ccccc3)c2=O)c2ccc(Cl)cc2)cc1 | 15 | 5.6* | 0 | -10 | -15 | 1
NC(=O)CSc1nnc(COc2ccccc2)n1C1CCCCC1 | -11 | · | 5 | 9 | 2 | 5
C/C(=C/C(=O)NCc1ccccc1)C(=O)O | 6 | -0.033 | -9 | -3 | -14 | 5
O=C1C=C(c2ccc3c(c2)OCO3)CCC1 | · | 0.8 | · | · | · | ·
CCCn1c(=O)n(C)c(=O)c2c(SCC(=O)NCc3ccco3)nc(C3CC3)nc21 | -7 | 0.16 | -8 | 6 | 26 | 7
Cc1cc(Nc2ccc(N3CCC(C)CC3)cc2)n2ncnc2n1 | 3 | -0.2 | -1 | 0 | -2 | 0
Cc1nc2ccc(NC(=O)C3CCN(S(=O)(=O)c4cccs4)CC3)cc2s1 | 0 | 1 | 53* | -3 | 14 | 9
CCCC1(C(=O)O)NC(c2ccccc2O)C2C(=O)N(Cc3ccccc3)C(=O)C21 (stereo not given) | -1 | 1.1 | -15 | 1 | 23 | 12
O=C1Nc2ccc(Cl)cc2[C@@](C#CC2CC2)(C(F)(F)F)O1 | · | 1.6 | · | · | · | ·
Cc1cc(C2C(C#N)=C(N)SC(N)=C2C#N)c(C)s1 | -5 | · | 24 | 5 | -54 | 83*[fluorescence artefact?]
O=C(COc1ccccc1F)Nc1nnc(-c2ccncc2)s1 | -4 | -0.1 | 54* | 3 | 22 | 0
Cc1ccc(N(C)C(=O)N2CCN(S(=O)(=O)c3ccc4ccccc4c3)CC2)cc1 | -13 | 1.5 | 6 | 12 | 0 | -5
Cc1onc(-c2ccccc2Cl)c1C(=O)Nc1nnc(-c2ccc(F)cc2)s1 | 8 | 2.7* | -8 | -10 | -13 | 13
O=C(c1ccc([N+](=O)[O-])cc1)N(Cc1ccc(Cl)cc1Cl)N1C(=O)CCCC1=O | -7 | -0.032 | -1 | 6 | -1 | 11
CC1(C)CC(=O)C2=C(C1)Nc1ccccc1N=C2 | 6 | -0.27 | -11 | -8 | 7 | 45*
CCCN(CCC)C(=O)CC(c1ccccc1)c1cc(C)ccc1O (stereo not given) | 2 | 2.5* | 1 | -2 | 7 | 10
CCOC(=O)n1c(SCC(N)=O)nc2ccccc21 | -1 | 1.2 | 0 | 4 | -12 | 2
CCn1c(SCc2cccnc2)nnc1-c1c[nH]c2ccccc12 | · | 0.13 | 67* | · | -12 | 7
O=C(Nc1nnc(C2CCCCC2)s1)c1ccco1 | -7 | -1.7* | -4 | 7 | 0 | -2
C=C1C(=O)[C@@]23[C@H](O)C[C@@H]4C(C)(C)CC[C@H](O)[C@]4(C)[C@@H]2C[C@H](O)[C@@H]1[C@H]3O | · | -4.8* | · | · | · | ·
c1ccc2c(c1)OCC(c1nnc3sc(-c4ccc5c(c4)OCO5)nn13)O2 (stereo not given) | 9 | -8.6* | -3 | -11 | -8 | 7
CCOC(=O)CC(=O)CSc1nc(-c2cccnc2)cc(C)c1C#N | -5 | 0.069 | 1 | 6 | -35 | 0
CC1(C)CC(=O)C=C(c2cccs2)C1 | · | 0.31 | · | · | · | ·
COc1ccc(CCNC(=O)c2ccncc2)cc1OC | -2 | 0.21 | -10 | 1 | -20 | 4
SMILES | PTPN22 act | hDAT+cocaine | PLK1 inh | LYP inh 2 | PLK1 PBD inh | HIV Rev-RRE inh
OC(CN1C2=NCCN2c2ccccc21)c1ccccc1 (stereo not given) | -5 | 1.7 | 0 | 4 | -19 | 3
Cn1nc(-c2ccccc2)c(C(=O)Nc2ccc(Cl)cc2)c1Cl | 10 | 0.75 | -1 | -6 | -2 | 2
COC(=O)C(Cc1ccc(OC(=O)c2ccccc2C)cc1)N1Cc2ccccc2C1=O (stereo not given) | 10 | 3.3* | 4 | -5 | -16 | -1
COC(=O)c1ccc([C@H](NC(=O)c2ccco2)[C@]2(C)C[C@H]2C2CCCCC2)cc1 | · | 0.91 | · | · | · | ·
CCCN(CC1CC1)c1nc(C)nc(Nc2c(Cl)cc(Cl)cc2Cl)c1Cl | · | 1.5 | · | · | · | ·
Cc1sc2ncnc(Oc3ccc(-n4ccnc4)cc3)c2c1C | · | 2.5* | · | · | · | ·
Nc1c(C(=O)C2CC2)sc2nc(-c3ccccc3)cc(C(F)(F)F)c12 | -11 | -0.29 | -29 | 12 | 18 | 112*[fluorescence artefact?]
Cc1cc(N2C(=O)C3CC=CCC3C2=O)no1 (stereo not given) | 8 | -0.62 | -6 | -8 | 2 | 2
COc1ccc(Nc2ncnc3c2cnn3Cc2ccccc2)cc1 | 4 | 3.2* | 2 | -7 | -15 | 15
CCCCc1c(CCC)c(=N)c2ccccc2n1C | -11 | 0.1 | -1 | 12 | -21 | -3
CCOC(=O)C1CCN(CC(O)COc2ccc(C(C)(C)C)cc2)CC1 (stereo not given) | 0 | 0.054 | -2 | -1 | -10 | 4
CCn1c2ccccc2c2nnc(SCC(=O)N3CC(C)OC(C)C3)nc21 (stereo not given) | -8 | -8.8* | -11 | 6 | -1 | 2
CC1(C)CC(=O)C=C(NNC(=O)c2ccccc2O)C1 | -1 | 0.035 | -13 | 4 | -2 | 36*
O=C1CC(c2ccco2)CC(O)=C1C=Nc1cc(Cl)ccc1O (stereo not given) | 0 | -8.5* | 9 | -4 | -35 | 3
Cc1ccc2[nH]c3c(c2c1)CN(C(=O)CN1CCN(c2ccccn2)CC1)CC3 | · | 2 | · | · | · | ·
CC(=O)c1cc(NC(=O)c2ccc(Cl)cc2)c(=O)oc1/C=C/N(C)C | 0 | -1 | -11 | -4 | -89 | 129*[fluorescence artefact?]
CCn1c(CNC(=O)c2ccco2)nnc1SCC(=O)Nc1ccc(Br)cc1F | 11 | 0.34 | -6 | -19 | 10 | 7
COc1ccccc1OCc1nnc(SCC(=O)NCc2ccco2)n1Cc1ccco1 | -26 | 0.73 | -16 | 26* | 11 | 2
COc1cccc(OC)c1-c1nn2c(-c3cc(-c4ccccc4)n[nH]3)nnc2s1 | -39 | 0.47 | -12 | 38* | 3 | -269
O=S(=O)(/N=C(/c1ccc(Cl)cc1)N1CCOCC1)c1ccc(Cl)cc1 | 7 | 2* | -14 | -2 | -6 | -1

Assay outcomes deposited in PubChem by several laboratories.
